Assay results: article PMC2753403 (Journal of the American Chemical Society, 2009)
Several values for one entry are separate records, joined by “and”; a condition that tells them apart may be missing. Equal values may be shown once. Read-outs that look alike come from different tables or passages of the source.

Assays:
[1] = tested on: human tumor cell lines: MCF-7, NCI-H460 and SF-268; assay: FOH/GGOH rescue of cell growth inhibition; type: cell-based; settings: for rescue from growth inhibition by FOH: 20 μM FOH added; for rescue from growth inhibition by GGOH: 20 μM GGOH added
Method in brief: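 Cells were grown in RPMI-1640 with 10% FBS and 2 mM L-glutamine at 37°C, 5% CO2. They were seeded at 5,000 cells/well with test compound added, and each well also received FOH or GGOH from ethanol stocks at a fixed 20 μM. After 4 days, growth was read by MTT.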

mouse fetal metatarsal = assay: Mouse fetal metatarsal 45Ca2+ release inhibition assay; settings: read-out: IC50, 45Ca2+ release inhibition
Human FPPS = biological target: T1, Human FPPS (Homo sapiens, UniProt P14324); assay: Human FPPS inhibition; type: biochemical
T1 sequence (P14324 1-419): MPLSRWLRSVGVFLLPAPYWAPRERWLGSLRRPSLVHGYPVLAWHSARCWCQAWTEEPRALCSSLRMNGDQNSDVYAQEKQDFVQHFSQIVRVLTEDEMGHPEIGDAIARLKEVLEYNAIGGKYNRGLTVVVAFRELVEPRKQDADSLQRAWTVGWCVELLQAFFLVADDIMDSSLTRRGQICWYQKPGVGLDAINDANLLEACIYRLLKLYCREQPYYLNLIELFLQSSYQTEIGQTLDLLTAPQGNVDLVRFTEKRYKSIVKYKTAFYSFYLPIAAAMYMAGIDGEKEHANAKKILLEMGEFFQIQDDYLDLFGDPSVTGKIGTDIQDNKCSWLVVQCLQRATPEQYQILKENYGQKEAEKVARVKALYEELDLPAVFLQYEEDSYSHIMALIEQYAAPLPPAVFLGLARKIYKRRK
Method in brief: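 Recombinant human FPPS condensed geranyl diphosphate with isopentenyl diphosphate, followed by a continuous spectrophotometric phosphate-release assay. Buffer was 50 mM Tris-HCl, 1 mM MgCl2, pH 7.4. Enzyme and test compound were preincubated 30 min at 20°C. IC50 came from a dose-response curve fit.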

[2] = tested on: human tumor cell lines: MCF-7, NCI-H460 and SF-268; assay: Tumor cell growth inhibition; type: cell-based
Method in brief: (§1)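 Cells were grown in RPMI-1640 with 10% FBS and 2 mM L-glutamine at 37°C, 5% CO2, 100% humidity, and seeded at 5,000 cells/well. Test compound came from 0.01 M water stocks as a half-log serial dilution series (0.316 mM to 0.1 pM) prepared before addition. Plates ran 4 days, then MTT dose-response.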

MCF-7 = MCF-7 cell growth inhibition; type: cell-based; settings: Homo sapiens, MCF7, 96 h, read-out: IC50, tumor cell growth inhibition
Method in brief: as §1

MDA-MB-231 cells = assay: Matrigel invasion assay; type: cell-based, human; settings: 24 hours treatment, up to 10 μM
SK-ES-1 sarcoma cells = assay: SK-ES-1 sarcoma mouse xenograft; type: in vivo; settings: athymic nude mice, 5 μg daily intraperitoneal, 30 days
Method in brief: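 Four 6-week-old athymic nude mice each received 1.5×10^7 human SK-ES-1 cells subcutaneously in the right flank. Treatment was daily intraperitoneal test compound (5 μg) for 30 days, or physiological saline. Tumor diameters and body weight were measured weekly, and volume = (smallest diameter)2 × (largest diameter)/2. Statistics used one-way ANOVA with Fisher's PLSD, with p < 0.05 taken as significant.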

[3] = 14C-labelled olpadronate displacement bone-binding model; settings: fetal mouse metatarsals, Figure 8b
breast cancer patients = settings: Phase III, 1803 breast cancer patients, zoledronate (+hormone) therapy; cited from earlier work
[4] = mouse fetal metatarsal, Figure 8a

Row | Structure (SMILES) | rescue from growth inhibition by FOH [1] | rescue from growth inhibition by GGOH [1] | IC50 (mouse fetal metatarsal; [4]) | IC50 (MCF-7) | other results
1 | O=P(O)(O)C(O)(Cc1cccc(-c2cccc(NS(=O)(=O)c3ccc4ccccc4c3)c2)c1)P(=O)(O)O [BPH-675] | FOH has no effect | almost fully reversed by addition of 20 μM GGOH | ~30 µM |  | FPPS inhibition (in words) (Human FPPS): very weak
2 | CCCCCCCCCCCCOc1ccc[n+](CC(P(=O)(O)O)P(=O)(O)O)c1 [BPH-716] |  |  | ~1.3 µM |  | activity in the cell assays compared with BPH-715 ([2]; growth inhibition and Matrigel invasion assays): about the same activity as BPH-715
3 | CC(C)=CCCC(C)=CCC(CC=C(C)CCC=C(C)C)(P(=O)(O)O)P(=O)(O)O [1,1-digeranylmethylene bisphosphonate, reference compound] |  | rescue by GGOH |  |  | 
4 | O=P(O)(O)C(O)(Cn1ccnc1)P(=O)(O)O [zoledronate] |  | only a partial rescue by GGOH |  | ~15 µM | effect on MDA-MB-231 invasion (MDA-MB-231 cells): essentially no effect even at 10 μM; reduction in tumor cell growth (tumor volume) (SK-ES-1 sarcoma cells): significant (p < 0.01) reduction in tumor cell growth versus control; IC50 (mouse fetal metatarsal; Mus musculus): ~0.1 µM; displacement of bound 14C-labelled olpadronate [3]: far more effective in displacing this bound bisphosphonate than are the lipophilic species; reduced risk of cancer returning, or death (breast cancer patients): 36%
5 | NCCC(O)(P(=O)(O)O)P(=O)(O)O [pamidronate] |  |  |  | ~140 µM | 
6 | CCCCCCCCCCOc1ccc[n+](CC(P(=O)([O-])O)P(=O)(O)O)c1 (centres unmarked) [BPH-715] | no rescue by either FOH or GGOH | no rescue by either FOH or GGOH | 2.9 µM and ~2.9 µM |  | IC50 in tumor cell growth inhibition, fold lower than zoledronate ([2]; versus zoledronate): ~ 100 fold; weight loss or other adverse effect (SK-ES-1 sarcoma cells): no weight loss or other adverse effect observed
